Experimental data published in ChEMBL document CHEMBL4392862, “Antioxidant, anti-tyrosinase and anti-melanogenic effects of (E)-2,3-diphenylacrylic acid derivatives” (Bioorg Med Chem, 2019).

What was measured:
[1] = Antioxidant activity assessed as DPPH radical scavenging activity at 1 mM after 30 mins under dark condition relative to untreated control; format: functional
In short: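 Test compounds dissolved in DMSO, mixed 1:9 (v/v) with 0.2 mM DPPH in methanol to a tested level of 1 mM. Incubated 30 min in the dark. Absorbance read at 517 nm. Scavenging % = (Ac−As)×100/Ac against untreated control. L-ascorbic acid used as positive control. Triplicate.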

B16-F10 = assay: Cytotoxicity against mouse B16F10 cells assessed as reduction in cell viability at 5 to 10 uM incubated for 24 hrs by WST8 assay; format: cell-based; conditions: b16-f10, 24 h
In short: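 B16F10 cells seeded at 5x10^4 per well in DMEM with 10% FBS and penicillin/streptomycin, 37 °C, 5% CO2, and grown 24 h. Exposed to 0, 5, 10 or 25 µM for 24 h. WST-8 reagent added for 1 h, OD read at 450 nm. Viability expressed as % of untreated cells. Three repeats.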

[2] = target: T1, Tyrosinase (Mus musculus) (UniProt P11344); assay: Inhibition of tyrosinase in alpha-MSH-stimulated mouse B16F10 cells incubated for 24 hrs relative to untreated control
T1 sequence (whole entry): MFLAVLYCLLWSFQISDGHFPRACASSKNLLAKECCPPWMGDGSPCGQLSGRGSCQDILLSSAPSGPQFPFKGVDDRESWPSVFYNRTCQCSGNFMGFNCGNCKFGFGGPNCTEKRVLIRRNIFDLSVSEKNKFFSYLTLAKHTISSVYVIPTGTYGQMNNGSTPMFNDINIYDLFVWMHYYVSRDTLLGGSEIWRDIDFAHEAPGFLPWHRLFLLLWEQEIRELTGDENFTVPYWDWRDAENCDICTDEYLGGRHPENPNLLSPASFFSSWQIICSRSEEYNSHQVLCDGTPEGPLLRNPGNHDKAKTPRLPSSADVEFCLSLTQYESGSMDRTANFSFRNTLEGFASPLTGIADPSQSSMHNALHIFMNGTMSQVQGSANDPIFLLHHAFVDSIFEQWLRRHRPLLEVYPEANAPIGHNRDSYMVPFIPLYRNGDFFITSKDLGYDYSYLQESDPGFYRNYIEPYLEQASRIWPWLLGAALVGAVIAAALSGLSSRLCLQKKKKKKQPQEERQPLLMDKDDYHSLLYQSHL
In short: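 B16F10 cells seeded at 5x10^4 per well and grown 24 h at 37 °C, 5% CO2. […] Cells PBS-washed, lysed in PMSF/Triton X-100 buffer, frozen at −80 °C, spun 12,000 rpm 4 °C. Supernatant incubated with L-dopa 30 min at 37 °C, OD read at 500 nm. Triplicate.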

[3] = target: T1, Tyrosinase (Mus musculus); conditions: 400 uM

Structure (SMILES) | inhibition [1] [%] | further results
O=C(O)/C(=C\c1cc(Br)c(O)c(Br)c1)c1ccccc1 | 11.6 | –
COc1ccc(/C=C(/C(=O)O)c2ccccc2)cc1OC | 10.2 | –
Cc1cc(/C=C(/C(=O)O)c2ccccc2)ccc1O | 78.1 | –
COc1ccc(/C=C(/C(=O)O)c2ccccc2)cc1 | 5.68 | –
O=C(O)/C(=C/c1ccccc1O)c1ccccc1 | 4.43 | –
O=C(O)/C(=C/c1ccc(O)cc1O)c1ccccc1 | 52.1 | Activity (B16-F10): Non-Toxic; inhibition [2]: Dose-dependent effect
O=C(O)/C(=C/c1ccc(O)c(O)c1)c1ccccc1 | 83.7 | –
O=C(O)/C(=C/c1cc(Br)c(O)c(Br)c1)c1ccccc1 | 23.9 | –
O=C1O[C@H]([C@@H](O)CO)C(O)=C1O | 84.6 | –
COc1cc(/C=C(/C(=O)O)c2ccccc2)ccc1O | 81.6 | –
COc1ccc(/C=C(/C(=O)O)c2ccccc2)cc1O | 24 | –
COc1cc(/C=C(/C(=O)O)c2ccccc2)cc(OC)c1O | 85 | –
O=C(O)/C(=C/c1cccc(O)c1)c1ccccc1 | 12.4 | –
O=C(O)/C(=C/c1ccc(O)cc1)c1ccccc1 | 6.04 | –
O=C(O)/C(=C/c1ccc(O)c(Br)c1)c1ccccc1 | 19.4 | –
OC[C@H]1O[C@@H](Oc2ccc(O)cc2)[C@H](O)[C@@H](O)[C@@H]1O | – | inhibition [3]: 42.6%
CCOc1cc(/C=C(/C(=O)O)c2ccccc2)ccc1O | 43.6 | –
